{"data": "Published values of several laboratories", "RPS6KA2": "Ribosomal protein S6 kinase alpha-2 (RPS6KA2, Homo sapiens, UniProt Q15349)", "RPS6KA2 N-terminal kinase domain": "Ribosomal protein S6 kinase alpha-2, N-terminal kinase domain (RPS6KA2, Homo sapiens, UniProt Q15349)", "RPS6KA2 C-terminal kinase domain": "Ribosomal protein S6 kinase alpha-2, C-terminal kinase domain (RPS6KA2, Homo sapiens, UniProt Q15349)", "note": "Compare with care: the assays were run in different laboratories."}
{"Compound": "Cc1ccc(C(=O)Nc2ccc(CN3CCN(C)CC3)c(C(F)(F)F)c2)cc1C#Cc1cnc2cccnn12", "target": "RPS6KA2", "assay": "enzyme activity, inhibitor", "conditions": "23.5 nM", "endpoint": "remaining activity", "result": "100%"}
{"Compound": "N[C@H]1CCN(c2nccc(-c3cnn4ncccc34)n2)C1", "target": "RPS6KA2 N-terminal kinase domain", "assay": "binding, competition with immobilised ligand", "conditions": "1 µM", "endpoint": "remaining binding", "result": "85%"}
{"Compound": "CCCOc1ccc(OC)c(F)c1C(=O)c1ccc(C(=O)N[C@@H]2CNC[C@H]2NC(=O)c2ccc3[nH]ncc3c2)cc1", "target": "RPS6KA2", "assay": "enzyme activity, inhibitor", "conditions": "10 µM", "endpoint": "remaining activity", "result": "6%"}
{"Compound": "CCCS(=O)(=O)Nc1ccc(F)c(C(=O)c2c[nH]c3ncc(-c4ccc(Cl)cc4)cc23)c1F", "target": "RPS6KA2", "assay": "enzyme activity, inhibitor", "conditions": "1 µM", "endpoint": "inhibition", "result": "< 10%"}
{"Compound": "O=C(O)[C@@H]1[C@@H](Cn2nnc3ccccc3c2=O)CC[C@H]1C(=O)c1ccc(OCCC2CCOCC2)cc1", "target": "RPS6KA2 C-terminal kinase domain", "assay": "cell-free assay, competition with immobilised ligand", "conditions": "1 µM", "endpoint": "remaining binding", "result": "100%"}
{"Compound": "CNCc1ccc(-c2cc(-c3nc(-c4ccc(S(=O)(=O)C(C)C)cc4)cnc3N)on2)cc1", "target": "RPS6KA2", "assay": "enzyme activity, inhibitor", "conditions": "0.4 µM", "endpoint": "inhibition", "result": "17%"}
{"Compound": "CO[C@@H](C)c1c(Nc2ccc([C@H](N(C)C(=O)C3CCS(=O)(=O)CC3)C(F)(F)F)cc2)cnc2cc(Cl)nn12", "target": "RPS6KA2 C-terminal kinase domain", "assay": "cell-free assay, competition with immobilised ligand", "conditions": "1 µM", "endpoint": "remaining binding", "result": "79%"}
{"Compound": "Cc1cnc(NC2CCOCC2)nc1-n1cnc(C(=O)NC(CN)c2cc(F)cc(Cl)c2)c1 (stereo not drawn)", "target": "RPS6KA2", "assay": "enzyme activity, inhibitor, radiometric", "conditions": "1 µM", "endpoint": "remaining activity", "result": "12%"}
{"Compound": "CC(C)(C)c1nc(-c2cccc(NS(=O)(=O)c3c(F)cccc3F)c2F)c(-c2ccnc(N)n2)s1", "target": "RPS6KA2", "assay": "enzyme activity, inhibitor, radiometric", "conditions": "1 µM", "endpoint": "remaining activity", "result": "81%"}
{"Compound": "Nc1ncnc2occ(-c3ccc(NC(=O)Nc4cc(C(F)(F)F)ccc4F)cc3)c12", "target": "RPS6KA2 N-terminal kinase domain", "assay": "cell-free assay, inhibitor", "conditions": "20 µM", "endpoint": "remaining signal", "result": "0.6%"}
{"Compound": "CCCCN(CCCC)C(=O)CN1C[C@@H](c2cc(OC)c3c(c2)OCO3)[C@H](C(=O)O)[C@H]1CC(C)(C)CCC", "target": "RPS6KA2 C-terminal kinase domain", "assay": "cell-free assay, competition with immobilised ligand", "conditions": "1 µM", "endpoint": "remaining binding", "result": "90.2%"}
{"Compound": "Cc1ccc(NC(=O)c2ccc(C)c(C(F)(F)F)c2)cc1C#Cc1nn(C2CCC(O)CC2)c2ncnc(N)c12 (stereo not drawn)", "target": "RPS6KA2", "assay": "cell-free assay", "conditions": "10 µM", "endpoint": "remaining signal", "result": "38%"}
{"Compound": "O=c1nc(-c2ccccn2)sc2ccccc12", "target": "RPS6KA2 N-terminal kinase domain", "assay": "binding, competition with immobilised ligand", "conditions": "1 µM", "endpoint": "remaining binding", "result": "100%"}
{"Compound": "CN(c1nccc(-c2cnn3ncccc23)n1)C1CC1", "target": "RPS6KA2 N-terminal kinase domain", "assay": "binding, competition with immobilised ligand", "conditions": "1 µM", "endpoint": "remaining binding", "result": "99%"}
{"Compound": "COc1cc2ncnc(Nc3ccc(Oc4ccccc4)c(C)c3C)c2cc1OC", "target": "RPS6KA2", "assay": "enzyme activity, inhibitor", "conditions": "1 µM", "endpoint": "inhibition", "result": "2%"}
{"Compound": "Cn1cc(Cl)c2c(Oc3c(F)cc(Nc4cc(Cl)nc(N)n4)cc3F)ccnc21", "target": "RPS6KA2 N-terminal kinase domain", "assay": "cell-free assay, competition with immobilised ligand", "conditions": "0.1 µM", "endpoint": "remaining binding", "result": "95%"}
{"Compound": "C[C@@H]1CCN(c2nccc(-c3cnn4ncccc34)n2)C1", "target": "RPS6KA2 C-terminal kinase domain", "assay": "binding, competition with immobilised ligand", "conditions": "1 µM", "endpoint": "remaining binding", "result": "45%"}
{"Compound": "COc1cc(Cl)c(C(=O)N[C@@H](CN[C@H]2CC[C@@H](N)CC2)Cc2ccc(C#N)cc2)cc1-c1ccc(CN[C@H](C)c2ccc(C)cc2)o1", "target": "RPS6KA2", "assay": "enzyme activity, inhibitor", "conditions": "1 µM", "endpoint": "remaining activity", "result": "106%"}
{"Compound": "c1cnn2ncc(-c3ccnc(N4CCC45COC5)n3)c2c1", "target": "RPS6KA2 N-terminal kinase domain", "assay": "binding, competition with immobilised ligand", "conditions": "1 µM", "endpoint": "remaining binding", "result": "95%"}
{"Compound": "COc1ccc2c(O[C@@H]3C[C@H]4C(=O)N[C@]5(C(=O)O)CC5/C=C\\CCCCC[C@H](NC(=O)OC5CCCC5)C(=O)N4C3)cc(-c3csc(NC(=O)C(C)C)n3)nc2c1C (stereo partly drawn)", "target": "RPS6KA2 N-terminal kinase domain", "assay": "cell-free assay, competition with immobilised ligand", "conditions": "1 µM", "endpoint": "remaining binding", "result": "100%"}
{"Compound": "CN(C)c1ncc(F)c(-c2cnn3ncccc23)n1", "target": "RPS6KA2 C-terminal kinase domain", "assay": "binding, competition with immobilised ligand", "conditions": "1 µM", "endpoint": "remaining binding", "result": "97%"}
{"Compound": "C[C@@H]1CN(c2cc(-c3n[nH]c4ccc(OC5(C)CC5)cc34)ncn2)C[C@H](C)O1", "target": "RPS6KA2 C-terminal kinase domain", "assay": "cell-free assay, competition with immobilised ligand", "conditions": "0.1 µM", "endpoint": "remaining binding", "result": "100%"}
{"Compound": "COc1ccnn2ncc(-c3ccnc(N(C)C)n3)c12", "target": "RPS6KA2 N-terminal kinase domain", "assay": "binding, competition with immobilised ligand", "conditions": "1 µM", "endpoint": "remaining binding", "result": "74%"}
{"Compound": "Cc1ccc(Nc2nccc(N(C)c3ccc4c(C)n(C)nc4c3)n2)cc1S(N)(=O)=O", "target": "RPS6KA2", "assay": "enzyme activity, inhibitor", "conditions": "0.3 µM", "endpoint": "inhibition", "result": "27%"}
